High-throughput results deposited in PubChem by several laboratories.
In the library only some 2.7% were active in any assay of this set; here they are far more common.
RAM inhibit: yeast RAM network inhibition | S. cerevisiae dse1pr::URA3 reporter, 5-FOA growth OD615, 2 d; analog-sensitive cbk1-as2 kinase mutant strain | inhibition, % at 50 µM | 190,000 compounds, 1.8% hits;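 active means inhibition above a set limit, 3 SD over mean compound inhibition, cut at about 8.4% in these data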;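 further: 0% = DMSO-only wells with no growth and 100% = 10 µM 1-NA-PP1 full growth; inhibition rescues growth on 5-FOA so higher OD means more RAM inhibition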
SDO1 yeast rescue: restores growth of sdo1-depleted yeast | S. cerevisiae sdo1-depleted JHY4D growth rescue, OD600 30 h; stronger effect = higher value; pdr5 snq2 efflux-pump mutant strain | AID 817 | 140,000 compounds, 0.21% hits | z-score at 10 µM;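 active means z-score above 3 at both the 24 hr and the 30 hr optical density reads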;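 further: z-score against mean and SD of all compound wells on the same plate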
Yeast life ext: yeast lifespan extension. 130,000 compounds, 0.68% hits. inhibition of the nicotinamide effect, % at 10 µM. S. cerevisiae growth with nicotinamide, OD615; deaD strain in restrictive glucose medium;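 active means inhibition above a set limit, placed 3 SD over the median of all compounds, cut at about 26% in these data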;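 further: 0% = nicotinamide-treated wells and 100% = cells grown without nicotinamide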
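Assay system: engineered S. cerevisiae DeaD replicative-lifespan strain, galactose-grown log-phase cells; medium: restrictive CSMM-D dextrose medium; also added: nicotinamide, 1.5 mM, co-present with compound; schedule: 48 h compound exposure at 30 °C, humidified; detection: absorbance at 615 nm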
Yeast growth inh: yeast BB579 growth reduction in restrictive medium; S. cerevisiae BB579 growth, OD615, 48 h; inhibition, % at 10 µM; 140,000 compounds, 0.51% hits;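 active means inhibition above a set limit, 3 SD over the mean compound inhibition, cut at about 44% in these data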
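System: Saccharomyces cerevisiae DeaD strain BB579, replicative lifespan model yeast. Buffer or medium: restrictive glucose-based CSMM-D medium. Doses: one dose, 10 µM compound with 0.25% DMSO. Timing: 4 h preincubation and 48 h exposure at 30 °C. Detection: turbidity as optical density at 615 nm. Benchmarks: amphotericin B 10 µg/mL, positive.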
Numbers without * were called inactive; x = no result shown.

SMILES | RAM inhibit | SDO1 yeast rescue | Yeast life ext | Yeast growth inh
C=CCSC1=N/C(=C\c2cccnc2)C(=O)N1c1ccc(OC)cc1 | 4 | -0.96 | 0 | -8
CC1(C)CC(N=Cc2c(O)n(Cc3ccc4c(c3)OCO4)c(=O)c3ccccc23)CC(C)(C)N1 | -1 | x | x | x
CCOC(=O)c1ccc(NC(=O)c2ccc(OC(C)C)c(OC)c2)cc1 | 0 | x | x | x
COc1ccc2sc3ccccc3c(=O)c2c1 | 4 | -0.98 | -27 | 22
Cc1cccn2c(/C=N/OCc3cccc(F)c3)c(-c3ccc(Cl)cc3)nc12 | 9.3* | -0.98 | -8 | -27
CCOC(=O)/C(=N\Nc1ccccc1Cl)N1CCN(Cc2ccccc2)CC1 | -2 | -1.6 | -8 | 59*
CCOC(=O)CCc1c(C)nc(SCCCn2c(=O)[nH]c3ccccc32)c(C#N)c1C | 9.4* | -0.08 | 6 | -67
COc1cc(/C=N/OCC(=O)Nc2cc(C)cc(C)c2)ccc1OCc1ccc(Cl)cc1 | 7 | 0.4 | -6 | -1
COC(=O)[C@@H]1CCCN1C(=O)CCc1nnc(C2CCCCC2)o1 | 0 | x | x | x
FC(F)(F)c1cccc(Sc2nc(-c3ccccc3)nnc2C(F)(F)F)c1 | 8.6* | -1.2 | -16 | -38
CSc1cccc(NC(=S)N(CCCN2CCC(C)CC2)Cc2cccs2)c1 | 0 | x | x | x
COC(=O)c1ccccc1NC(=S)N(Cc1ccc2c(c1)OCO2)Cc1cc2cc(OC)ccc2[nH]c1=O | 8.5* | 1.3 | 8 | -43
Cc1ccc(NC(=S)N(CCCN2CCOCC2)Cc2cccnc2)cc1C | 0 | x | x | x
CC(CNC(=S)Nc1cc(F)cc(F)c1)CSc1ccc(Cl)cc1 (stereo not given) | 6 | x | x | x
CCOC(=O)N1CCN(c2ccc(C(F)(F)F)cn2)CC1 | 2 | 1.2 | -7 | -3
CC(NC(=O)CSCc1ccc(Br)cc1)c1ccccc1 (stereo not given) | 2 | x | x | x
COc1ccc(/C=N/OCC(=O)NCC(C)C)c(OC)c1 | 1 | x | x | x
O=C1NC(c2ccccc2)C(C(=O)c2cccs2)C(O)(C(F)(F)F)N1 (stereo not given) | -1 | 0.29 | -7 | -31
CCOc1ccc(/C=C/C(=O)Nc2cccc(C(C)=O)c2)cc1 | 9.7* | -0.11 | -2 | -39
O=C(NCCCO)/C(=C/c1ccc(-c2cccc([N+](=O)[O-])c2)o1)NC(=O)c1ccccc1 | 8.5* | x | x | x
CCC(=O)Nc1ccc(NC(=O)CSc2nnc(-c3ccc(O)cc3)n2CC2CCCO2)cc1 (stereo not given) | 1 | x | x | x
O=C(NCc1ccc(Cl)cc1)c1ccccc1CCc1ccccc1 | 5 | -1.3 | 41* | -9
COc1ccc(NC(=O)C2CCCN2S(=O)(=O)c2cccc3cccnc23)c(OC)c1 (stereo not given) | 0 | -2.9 | -12 | 98*
COc1cc(OC)cc(-c2nnc(Nc3nc4c(F)cccc4s3)o2)c1 | 2 | 0.04 | -3 | -21
COC(=O)[C@H](C)[C@@H]1C[C@@]1(C)[C@@H](NC(=O)OCc1ccccc1)c1ccccc1 | 8.6* | -0.82 | 9 | -46
SMILES | RAM inhibit | SDO1 yeast rescue | Yeast life ext | Yeast growth inh
CS(=O)(=O)n1nc(-c2ccc(Cl)cc2)nc1N | 3 | x | x | x
Cc1ccccc1Nc1nc(N)nc(CN2CCN(C(=O)c3ccccc3)CC2)n1 | 2 | x | x | x
C=CCN1C(=O)C(Cc2ccc(SC(F)F)cc2)SC1=Nc1ccc(C(=O)O)cc1 (stereo not given) | 8.7* | x | x | x
Cc1ccc(NC(=O)CCC(=O)OCCCC(F)(F)C(F)(F)F)cc1 | 0 | -0.32 | -7 | -18
CCOC(=O)c1c(NS(=O)(=O)c2ccc(Br)cc2)sc2c1CCC2 | 9.8* | -0.82 | x | -56
COc1ccc(NC(=O)CCC(=O)N(Cc2ccc(OC)c(OC)c2)c2nccs2)cc1 | 10* | 0.41 | 1 | -7
Fc1ccc(N/N=C/c2ccc(N3CCOCC3)cc2)c(F)c1 | 2 | x | x | x
N#Cc1c(N)nc(SCC(=O)C23CC4CC(CC(C4)C2)C3)c(C#N)c1-c1ccc(Cl)cc1 | 5 | -0.15 | -4 | -51
C[C@@H](C(=O)O)[C@H]1C[C@]1(C)[C@H](NC(=O)OCc1ccccc1)c1ccccc1 | -1 | 0.2 | 19 | -3
CCOc1cc(NC(=O)c2ccccn2)c(OCC)cc1NC(=O)c1cccc(C)c1 | 9.6* | x | x | x
CN=Cc1nc(-c2ccccc2)oc1O | 0 | 1.2 | x | -4
Oc1ccc(Oc2ncc(Cl)cc2Cl)cc1 | 0 | -0.24 | -12 | -66
COC(=O)c1cc(=O)n(Cc2cccs2)c(=Nc2ccc(F)cc2)s1 | 1 | x | x | x
CSc1oc(-c2ccco2)nc1S(=O)(=O)c1ccc(Br)cc1 | 8.4* | -0.51 | -2 | -16
CCSc1nc(-c2ccc(OC)cc2)ccc1C#N | 8.7* | -1 | -15 | -51
CC(/C=C/C(=O)c1ccc(C)cc1)=C\c1ccccc1 | 1 | -1.1 | -9 | -10
N#Cc1cccc(N=Cc2c(O)ccc3ccccc23)c1 | -1 | 0.35 | 40* | -9
COc1ccc(/C=C2\SC(=NCc3ccccc3)N(Cc3ccccc3)C2=O)cc1OC | 9.4* | 0 | 26 | -13
O=S(=O)(NCC(Nc1ccccc1)c1ccccc1)c1ccc(Cl)cc1 (stereo not given) | 9.2* | -0.44 | 0 | -13
O=c1c2ccccc2nc2c3ccccc3c3nncn3n12 | 2 | -1.3 | -13 | 82*
CN(C)CC(O)CN1C(=O)NC(C)(C)C1=O (stereo not given) | 0 | x | x | x
COc1ccc(CCNc2ccc(S(=O)(=O)N3CCCC3)cc2[N+](=O)[O-])cc1 | 11* | 0.57 | 0 | -24
CCCNC(=O)N1CCN(S(C)(=O)=O)CC1 | 1 | x | x | x
O=[N+]([O-])c1ccc(COc2ncnc3ccccc23)cc1 | 0 | x | x | x
CC1C/C(=C\c2cccnc2)C(=O)/C(=C/c2cccnc2)C1 (stereo not given) | 2 | -1.9 | 70* | -4
SMILES | RAM inhibit | SDO1 yeast rescue | Yeast life ext | Yeast growth inh
COc1ccccc1NS(=O)(=O)c1ccc(N/N=C(\C)C(C)C)c([N+](=O)[O-])c1 | 5 | -0.09 | 3 | -22
C=CCN(CC=C)S(=O)(=O)c1ccc(NC(=S)NC(=O)c2ccco2)cc1 | 3 | -1 | 26 | -64
CC12CCC(C(=O)N(CC3CO3)C1=O)C2(C)C (stereo not given) | 1 | x | x | x
Cc1cccc(C)c1NC(=S)N(Cc1ccccc1)Cc1cccs1 | 9.5* | x | x | x
O=C(O)c1cccc(NC(CNS(=O)(=O)c2ccc(Cl)cc2)c2ccccc2)c1 (stereo not given) | 3 | x | x | x
Cc1ccc(S(=O)(=O)NN2C(=O)/C(=C/c3cccn3C)SC2=S)cc1 | 5 | 1 | 30* | -47
